Screening results (PubChem BioAssay)
Diaphorase inh: counter-screen for diaphorase-based assays: diaphorase inhibitors and chemical oxidizers. diaphorase resazurin-to-resorufin fluorescence, NADH, 16 min; bacterial (C. kluyveri) enzyme, not human. inhibition, % at 20 µM. 190,000 compounds, 0.69% hits. AID 1217;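 active means primary screen inhibition at 20 µM above a set limit, cut at about 50% in these data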
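Assay system: diaphorase enzyme from Clostridium kluyveri. Quantity: enzyme working solution with 0.14 U/mL diaphorase. Schedule: reaction incubation of 16 min at room temperature. Technique: resorufin fluorescence, excitation 544 nm, emission 590 nm. Controls: No-NADH positive control and DMSO neutral control.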
Diaph act CS: activates diaphorase or chemically reduces, flagging diaphorase assay artifacts. Diaphorase/resazurin coupled assay, resorufin fluorescence, 16 min; stronger effect = higher value; 1 = vehicle wells, 0 = NADH-free wells. activation factor at 20 µM. 190,000 compounds, 0.005% hits. AID 1229;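 active means diaphorase activity raised at least twofold by the compound at 20 µM; inactive means activation factor below 2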
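Material: purified diaphorase enzyme from Clostridium kluyveri / Medium: HEPES pH 7.4 buffer with MgCl2 and Tween 20 / Schedule: enzyme reaction of 16 min at room temperature / Measured by: resorufin fluorescence, excitation 544 nm, emission 590 nm / Evaluation: rise in resorufin formation, marking diaphorase activation or chemical reduction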
WT yeast gro inh: growth inhibition of WT yeast, mitochondrial fusion screen. mitochondrial fusion phenotypic screen, WT strain. inhibition, % at 10 µM. 190,000 compounds, 2.1% hits. AID 1362; in the data active means inhibition above about 58%; tested in S. cerevisiae
Lmaj promast: inhibitors of Leishmania major promastigote growth; Leishmania major promastigotes, resazurin fluorescence viability; inhibition, % at 10 µM; 200,000 compounds, 9% hits; AID 1063; in the data active means inhibition above about 50%;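 further: promastigotes grown with compound for 44 hours at 28 °C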
ROMK primary: modulators of human ROMK potassium channel; P48048; Tet-inducible ROMK, thallium flux fluorescence; actives lie on both sides; B-score at 10 µM; 130,000 compounds, 2% hits;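 active means signal ratio slope over the read window, or its plate-corrected B-score, at least 3 SD from the plate mean, either direction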;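 further: B-score of the F/F0 ratio slope over 7 to 12 s after thallium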
Cl transport mod: modulates chloride dependent transport by human KCC2; KCC2 cells, thallium flux FluoZin-2 fluorescence; B-score of Tl+ flux slope (higher = more flux/activation; lower = inhibition) at 10 µM; Q9H2X9; AID 1456; 190,000 compounds, 2.2% hits;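 active means thallium flux slope and its plate-corrected score both differing from the plate sample mean at a set confidence after two filtering rounds, in either direction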;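 further: slope of fluorescence scaled to starting intensity during 10 to 20 s after thallium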
Numbers stand for hits; 0 = inactive; - = no result given. Shown are actives, neighbours in structure and some others; about 12% of the full set was active somewhere.

SMILES | Diaphorase inh | Diaph act CS | WT yeast gro inh | Lmaj promast | ROMK primary | Cl transport mod
Cc1cc(C(=O)N2CCc3c([nH]c4ccccc34)C2c2cccc(Cl)c2)nn1C (stereo not given) | 0 | 0 | 61 | 0 | 0 | -
COc1ccc(/C=c2\s/c(=C/C(=O)c3ccc(C)cc3)[nH]c2=O)c(OC)c1 | 0 | 0 | 0 | 0 | - | 0
Cc1c(C(=O)c2ccc(Cl)c(Cl)c2)cnc2cc3c(cc12)OCO3 | 0 | 0 | 61.2 | 0 | 0 | 0
O=c1c2ccccc2n2c(-c3ccc(F)cc3)nnc2n1Cc1ccccc1 | 0 | 0 | 0 | 56.1 | - | 0
Cc1cc(C)nc(N2CCCC(C(=O)Nc3nnc(C)s3)C2)n1 (stereo not given) | 0 | 0 | 0 | 0 | - | -
O=C(Cn1nc(Cc2cccnc2)c2ccccc2c1=O)NCc1ccc(F)cc1 | 0 | 0 | 0 | 0 | - | -
CCOC(=O)N1CCN(C(=O)c2ccc3c(=O)n(-c4ccccc4F)c(=S)[nH]c3c2)CC1 | 50 | 0 | 0 | 0 | 0 | 0
O=C(NC1CCN(C(=O)N2c3ccccc3Sc3ccccc32)CC1)c1ccco1 | 0 | 0 | 0 | 0 | - | 0
N#Cc1cnn2c(-c3cccc(C(F)(F)F)c3)ccnc12 | - | - | - | - | 0 | 0
COC(=O)c1ccc(NC(=O)COc2ccc(C3C(C#N)=C(N)Oc4c3ccc3ccccc43)cc2OC)cc1 (stereo not given) | 0 | 0 | 0 | 95 | - | -
COc1ccc(S(=O)(=O)Nc2nc3ccccc3s2)cc1OC | 0 | 0 | 0 | 0 | 0 | 0
CCN(CC)C(=S)Nc1ccc(Cl)c(Cl)c1 | 0 | 0 | 0 | 61.8 | 0 | 0
COc1ccc(OC(C)C(=O)Nc2ccc([N+](=O)[O-])cc2)cc1 (stereo not given) | 0 | 0 | 0 | 0 | 0 | 0
CCCCn1c(=O)[nH]c(=O)c2c1nc(-c1ccc(C)c([N+](=O)[O-])c1)n2CC | 0 | 0 | 0 | 98.6 | 0 | -
CN(C)C(CNC(=O)CNC(=O)c1ccc(Br)cc1)c1ccccc1 (stereo not given) | 0 | 0 | 0 | 0 | 0 | 0
CCOC(=O)N1CCN(C(=O)CN(c2cccc(C)c2)S(=O)(=O)c2ccccc2)CC1 | 0 | 0 | 0 | 0 | - | -
Cc1ccc(C(C(=O)NCC2CCCO2)N(Cc2ccccc2)C(=O)c2ccc(-c3ccccc3)[nH]2)o1 (stereo not given) | 0 | 0 | 68.5 | 53.0 | 0 | 0
O=[N+]([O-])c1cccc(/C=N/Nc2nc(N3CCCCC3)nc(N3CCCCC3)n2)c1 | 0 | 0 | 0 | 76 | - | 0
CCOC(=O)C(CC)(CC)C(=O)/C=C/c1ccc(Br)cc1 | 0 | 0 | 61 | 83 | - | -
COc1ccccc1NC(=O)CSc1nnc(-c2ccoc2C)n1CC1CCCO1 (stereo not given) | 0 | 0 | 0 | 0 | - | 0
Cc1[nH]c2ccccc2c1-c1csc(NC(=O)CN2CCOCC2)n1 | 0 | 0 | 0 | 0 | 0 | 0
CC(C)CN1C2CCCC1CC(NC(=S)NCc1ccco1)C2 (stereo not given) | 0 | 0 | 0 | 0 | 0 | 0
COC(=O)c1c(NC(=O)CN2CCC3(O)CCCCC3C2c2cc(OC)ccc2OC)sc(C)c1C (stereo not given) | 0 | 0 | 74.4 | 0 | 0 | 0
CN1/C(=C\C(=O)COC(=O)CN2C(=O)C3CC=CCC3C2=O)C(C)(C)c2ccccc21 (stereo not given) | 0 | 0 | 0 | 0 | - | 0
O=C(Nc1cccc([N+](=O)[O-])c1)ONC1=NCCCCC1 | - | - | - | - | - | 0
SMILES | Diaphorase inh | Diaph act CS | WT yeast gro inh | Lmaj promast | ROMK primary | Cl transport mod
CCC(=Nc1ccccc1O)C1=C(O)CC(c2ccccc2)CC1=O (stereo not given) | - | - | - | - | - | 0
CCCS(=O)(=O)N1CCN=C1SCc1cccnc1 | 0 | 0 | 0 | 0 | 0 | 0
CN1CCN(CC(=O)N2CCn3c4c(c5cc(C6CCCCC6)ccc53)CCCC42)CC1 (stereo not given) | 0 | 0 | 0 | 101 | - | 0
CC(C)CC(=O)N1CCN(Cc2ccc3c(c2)OCO3)CC1 | 0 | 0 | 0 | 0 | 0 | 0
O=[N+]([O-])c1ccc(OCCCCN2CCCCC2)cc1 | 0 | 0 | 0 | 89 | - | 0
Nc1nonc1C(=O)NCCN=Cc1cc(Cc2ccccc2)cc(Br)c1O | 0 | 0 | 0 | 0 | 0 | -
CC(C)NCC(O)Cn1c2c(c3ccccc31)CCc1c-2cnn1-c1ccccc1 (stereo not given) | 0 | 0 | 0 | 100 | 0 | -
COc1ccc(OCCCC(=O)NCCc2ccc(OC)c(OC)c2)cc1 | 0 | 0 | 0 | 0 | 0 | 0
O=C(CCS(=O)(=O)c1cc(Br)cc2c1N(C(=O)C1CC1)CC2)N1CCN(c2ccccn2)CC1 | 0 | 0 | 0 | 0 | 0 | 0
O=C(Nc1cccc(-c2nc3ccccc3[nH]2)c1)c1cccc(NC(=O)c2ccco2)c1 | 0 | 0 | 0 | 82 | - | -
Cc1cc(C)nc(NC(=O)c2cc([N+](=O)[O-])cc([N+](=O)[O-])c2)n1 | 0 | 0 | 0 | 59 | - | 0
CN(C)c1ccc(/C=C/C(O)=C2/C(=O)N(C)C3(C)CC2c2ccccc2O3)cc1 (stereo not given) | 0 | 0 | 0 | 66 | - | 0
Cc1ccc2cc(/C=C3\N=C(c4ccccc4)OC3=O)c(N3CCOCC3)nc2c1 | 0 | 0 | 0 | 0 | -5.9 | -
C(=N\n1cnc2ccccc21)/c1cccnc1 | 0 | 0 | 0 | 0 | 0 | 0
CCc1ccc2c(c1)/C(=C/C(=O)c1cccs1)C(=O)N2 | 0 | 0 | 0 | 100.5 | - | 0
O=c1c2c3c(sc2n(CCN2CCCCC2)c(=O)n1Cc1ccco1)CCCCC3 | 0 | 0 | 0 | 99.2 | 0 | -
O=C(Nc1cc(S(=O)(=O)N2CCOCC2)ccc1N1CCOCC1)C1CCCO1 (stereo not given) | 0 | 0 | 0 | 0 | 0 | 0
CN1/C(=C\C(=O)c2cccs2)C(C)(C)c2ccccc21 | 0 | 0 | 0 | 0 | 0 | 0
CCOc1ccc(N(CC(=O)NCC2CCCO2)C(=O)CCC(=O)Nc2nccs2)cc1 (stereo not given) | 0 | 0 | 0 | 0 | 0 | 0
O=C1c2ccccc2OC2(C=Cc3ccccc3O2)N1Cc1ccccc1 (stereo not given) | 0 | 0 | 69 | 0 | 0 | 0
COC(=O)N/N=C(\C)c1ccc(OC(F)F)cc1 | 0 | 0 | 0 | 0 | 0 | 0
Cc1c(Cl)c([N+](=O)[O-])nn1CC(=O)Nc1ccc2c(c1)OCO2 | 0 | 0 | 0 | 81 | 0 | 0
COc1cc(/C=C/C(=O)OCC(=O)NC(=O)NC(C)C)cc(S(=O)(=O)N2CCc3ccccc32)c1OC | 0 | 0 | 0 | 0 | 0 | 0
O=C(/C=C/c1ccc2c(c1)OCO2)c1ccco1 | 0 | 0 | 0 | 0 | - | 0
Oc1ccc(/C=N/NC(=S)Nc2cccnc2)c(O)c1 | 0 | 0 | 0 | 84 | 0 | 0
CC(=O)/C(C#N)=C1\NC(=O)C(Cc2ccccc2Cl)S1 (stereo not given) | 0 | 0 | 76 | 0 | 0 | 0
CCN1CCN(C(=O)CN(c2cccc(Br)c2)S(=O)(=O)c2ccccc2)CC1 | 0 | 0 | 0 | 98.5 | 0 | 0
O=[N+]([O-])c1cc(CSC2=NCCN2)ccc1O | - | - | - | - | 0 | 0
CN1CCN(C(=S)c2ccc(N(C)C)cc2)CC1 | 0 | 0 | 0 | 94 | - | 0
Cc1ccc(-c2[nH]c(=S)[nH]c(=O)c2C#N)cc1 | 78 | 0 | 0 | 0 | 0 | 0
